The list is not random: actives were taken first. Their share in the collection is about 2%.
ASAP1 GAP inh: ASAP1 ArfGAP inhibition; inhibition, % at 16.5 µM; Q9ULH1; ASAP1-stimulated ARF1 GTP hydrolysis, GDP FP detection; 360,000 compounds, 0.19% hits; in the data active = inhibition above about 25%
Target sequence (Q9ULH1 325-724 limits assumed): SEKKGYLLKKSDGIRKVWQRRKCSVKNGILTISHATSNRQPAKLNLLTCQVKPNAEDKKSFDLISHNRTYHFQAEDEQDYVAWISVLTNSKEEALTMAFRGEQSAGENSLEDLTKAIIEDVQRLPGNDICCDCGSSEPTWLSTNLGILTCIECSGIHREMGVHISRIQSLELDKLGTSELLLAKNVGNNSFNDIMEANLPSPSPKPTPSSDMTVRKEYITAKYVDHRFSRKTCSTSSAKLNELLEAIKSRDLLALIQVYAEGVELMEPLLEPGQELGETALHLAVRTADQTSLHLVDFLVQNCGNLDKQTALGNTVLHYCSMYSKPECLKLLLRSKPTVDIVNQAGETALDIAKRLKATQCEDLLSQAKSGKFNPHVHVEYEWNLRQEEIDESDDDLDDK
TDP2 absorb: blocks human TDP2 phosphodiesterase activity. O95551. recombinant TDP2, T5PNP hydrolysis, p-nitrophenol absorbance 415 nm. inhibition, % at 12.8 µM. 370,000 compounds, 0.34% hits. AID 720702;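 active = inhibition above the mean of all tested compounds plus 3 SD, set per campaign, cut at about 25% in these data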
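System – recombinant human TDP2 · Amount – 120 nM TDP2 per well · Buffer or medium – Mg2+-containing Tris-HCl buffer, pH 7.5 · Reagent – T5PNP substrate, 5 mM · Dosing – 12.8 µM single point, 1% DMSO · Incubation – 2 h at 37 °C · Measured by – epi absorbance · Read-out basis – percent inhibition · Benchmarks – high control without enzyme, low control DMSO plus TDP2 · Repeats – singlicate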
MBD2 inh: blocks human MBD2 binding to methylated DNA | TR-FRET, MBD2 binding to methylated oligonucleotide | inhibition, % at 4.4 µM | 370,000 compounds, 0.31% hits | AID 686964; in the data active = inhibition above about 13%
ARFGAP1 inhibitor: inhibitors of rat ARFGAP1. Q62848. Arfgap1-stimulated ARF1 GTP hydrolysis, GDP FP detection. inhibition, % at 16.5 µM. 360,000 compounds, 0.26% hits. AID 651572;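 active = inhibition above a per-plate limit, mean inhibition of low control wells plus 3 SD, cut at about 25% in these data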
Target sequence (Q62848 1-136 limits assumed): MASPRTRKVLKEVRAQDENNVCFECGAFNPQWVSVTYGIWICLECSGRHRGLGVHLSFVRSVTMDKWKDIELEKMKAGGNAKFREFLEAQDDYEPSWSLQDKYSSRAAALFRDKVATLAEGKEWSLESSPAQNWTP
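Repeats: one replicate per compound; assay system: rat Arfgap1 catalytic domain, aa 1-136; times: enzyme reaction 120 min at 25 °C after 20 min preincubation; detection: FP of antibody-bound GDP Alexa 633 tracer, ex 620/em 688 nm; benchmarks: high control wells lacking Arfgap1, low control full reaction with DMSO; reagent: human ARF1(Δ1-17)-GTP substrate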
UHRF1 MBD2 ctr: UHRF1 methyl-DNA binding inhibition. Q96T88. UHRF1 binding to methylated oligo, TR-FRET. inhibition, % at 4.4 µM. 370,000 compounds, 0.75% hits; in the data active = inhibition above about 21%;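 also: UHRF1 SRA domain binding a hemimethylated CpG hairpin DNA probe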
LEDGF integ inh: blocks HIV-1 LEDGF/p75-dependent DNA integration. 370,000 compounds, 0.64% hits. AID 743269. TR-FRET IN-LEDGF/p75 DNA integration, Eu/Cy5. inhibition, % at 3.7 µM;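 active = inhibition above the screen-wide mean plus 3 SD, cut at about 13% in these data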;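 also: signal is the Cy5 over europium emission ratio at 671 and 618 nm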
IN multimer act: counter-screen for LEDGF/p75 integration inhibitors: HIV-1 integrase multimerization activators; shares compounds with LEDGF integ inh; TR-FRET HIV-1 integrase multimerization, biochemical; activation, % at 7.7 µM; 2,000 compounds, 17% hits; in the data active = activation above about 8.9%
TRFRET interf: counter-screen for LEDGF/p75 integration inhibitors: TR-FRET optical interference; 2,000 tested, under 10 active; AID 1053135; TR-FRET optical interference counterscreen, HIV-1 IN multimerization; shares compounds with LEDGF integ inh; inhibition, % at 7.7 µM;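 active = inhibition above the mean over all tested compounds plus 3 SD, which no compound reached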
IN-LEDGF confirm: confirmation of HIV-1 LEDGF/p75-dependent integration inhibitors | shares compounds with LEDGF integ inh | TR-FRET LEDGF/p75-dependent HIV-1 integration, biochemical | inhibition, % at 3.7 µM | 2,000 compounds, 36% hits; in the data active = inhibition above about 14%
Numbers stand for hits.

Screening O=C(O)c1ccc(NC2OC[C@@H](O)[C@H](O)[C@H]2O)cc1 (some centres undefined) returned ASAP1 GAP inh inactive, TDP2 absorb inactive, MBD2 inh inactive, ARFGAP1 inhibitor inactive, UHRF1 MBD2 ctr 52, LEDGF integ inh 18, IN multimer act inactive, TRFRET interf inactive and IN-LEDGF confirm inactive.
For CN1c2ccccc2C(C)(C)[C@]12C=Cc1cc(O)ccc1O2 the results were ASAP1 GAP inh inactive, TDP2 absorb inactive, MBD2 inh inactive, ARFGAP1 inhibitor inactive, UHRF1 MBD2 ctr inactive and LEDGF integ inh inactive.
`COc1ccccc1COC(=O)N/C=C/c1ccco1` gave ASAP1 GAP inh inactive, TDP2 absorb inactive, MBD2 inh inactive, ARFGAP1 inhibitor inactive, UHRF1 MBD2 ctr inactive, LEDGF integ inh 14, IN multimer act inactive, TRFRET interf inactive and IN-LEDGF confirm 17.
`O=C(Nc1ccc(S(=O)(=O)NCC2CCCO2)cc1)c1ccc(Cl)cc1[N+](=O)[O-]` (centres undefined) gave ASAP1 GAP inh inactive, TDP2 absorb inactive, MBD2 inh inactive, ARFGAP1 inhibitor inactive, UHRF1 MBD2 ctr inactive and LEDGF integ inh inactive.
NS(=O)(=O)c1ccc(NCc2cnc3ccccc3n2)cc1 was read as ASAP1 GAP inh inactive, TDP2 absorb inactive, MBD2 inh inactive, ARFGAP1 inhibitor inactive, UHRF1 MBD2 ctr inactive and LEDGF integ inh inactive.
For CCOC(=O)Cc1nc(N2CCN(CCO)CC2)c2c(C)c(C(=O)OCC)sc2n1 the results were TDP2 absorb inactive, MBD2 inh inactive, UHRF1 MBD2 ctr inactive and LEDGF integ inh inactive.
For O=C(CCCOc1ccc(Cl)cc1Cl)NCCCn1ccnc1 the results were ASAP1 GAP inh inactive, TDP2 absorb inactive, MBD2 inh inactive, ARFGAP1 inhibitor inactive, UHRF1 MBD2 ctr inactive, LEDGF integ inh 27, IN multimer act inactive, TRFRET interf inactive and IN-LEDGF confirm inactive.
`O=C(c1cccc(S(=O)(=O)N2CCOCC2)c1)N1CCCC1` gave ASAP1 GAP inh inactive, TDP2 absorb inactive, MBD2 inh inactive, ARFGAP1 inhibitor inactive, UHRF1 MBD2 ctr inactive and LEDGF integ inh inactive.
`Cc1cc(O)c(-c2cc(C(=O)Nc3ccc(S(=O)(=O)N4CCOCC4)cc3)[nH]n2)cc1C` gave ASAP1 GAP inh inactive, TDP2 absorb inactive, MBD2 inh inactive, ARFGAP1 inhibitor inactive, UHRF1 MBD2 ctr inactive and LEDGF integ inh inactive.
For CCn1ncc(NC(=S)Nc2ccc3c(c2)OCO3)c1C(N)=O the results were ASAP1 GAP inh inactive, TDP2 absorb inactive, MBD2 inh inactive, ARFGAP1 inhibitor inactive, UHRF1 MBD2 ctr inactive and LEDGF integ inh inactive.
For O=[N+]([O-])c1c(NCCCO)cc(SCc2ccco2)c2nonc12 the results were ASAP1 GAP inh inactive, TDP2 absorb inactive, MBD2 inh inactive, ARFGAP1 inhibitor inactive, UHRF1 MBD2 ctr 35, LEDGF integ inh 38, IN multimer act inactive, TRFRET interf inactive and IN-LEDGF confirm inactive.
Screening C[C@H]1COc2cccc(N3CCSCC3)c2S(=O)(=O)N1C returned TDP2 absorb inactive, MBD2 inh inactive, UHRF1 MBD2 ctr inactive and LEDGF integ inh inactive.
For c1ccc(-c2noc(CN3CCN(C(c4ccccc4)c4ccccc4)CC3)n2)cc1 the results were ASAP1 GAP inh inactive, TDP2 absorb inactive, MBD2 inh inactive, ARFGAP1 inhibitor inactive, UHRF1 MBD2 ctr inactive, LEDGF integ inh 15, IN multimer act inactive, TRFRET interf inactive and IN-LEDGF confirm inactive.
CCN(Cc1ccc(NC(C)=O)cc1)CC1CCCN(CCc2cccc(OC)c2)C1 (centres undefined) was read as ASAP1 GAP inh inactive, TDP2 absorb inactive, MBD2 inh inactive, ARFGAP1 inhibitor inactive, UHRF1 MBD2 ctr inactive, LEDGF integ inh 63.2, IN multimer act inactive, TRFRET interf inactive and IN-LEDGF confirm inactive.
`COc1ccc(CN2C(=O)[C@@](O)(c3cccn3C)c3cc(F)ccc32)cc1` gave TDP2 absorb inactive, MBD2 inh inactive, UHRF1 MBD2 ctr inactive and LEDGF integ inh inactive.
For CC(C)(C)OC(=O)/C=C/[C@@H](CC1CCCC1)Sc1ccc(C(C)(C)C)cc1 the results were TDP2 absorb inactive, MBD2 inh inactive, UHRF1 MBD2 ctr inactive and LEDGF integ inh inactive.
CCCCCc1ccc(NC(=O)OCCN2C(=O)CCC23CCC(c2ccccc2)CC3)cc1 (centres undefined) was read as TDP2 absorb inactive, MBD2 inh inactive, UHRF1 MBD2 ctr inactive and LEDGF integ inh inactive.
CCOC(=O)CCCCC(=O)c1[nH]c(=O)[nH]c1CSc1nc(C)cc(=O)[nH]1 was read as ASAP1 GAP inh inactive, TDP2 absorb inactive, MBD2 inh inactive, ARFGAP1 inhibitor inactive, UHRF1 MBD2 ctr inactive, LEDGF integ inh 34.7, IN multimer act inactive, TRFRET interf inactive and IN-LEDGF confirm 49.3.
`Nc1cc2c(cc1[N+](=O)[O-])-c1ccccc1C2=NO` gave ASAP1 GAP inh inactive, TDP2 absorb inactive, MBD2 inh inactive, ARFGAP1 inhibitor inactive, UHRF1 MBD2 ctr inactive and LEDGF integ inh inactive.
For O=C(NCc1ccco1)c1c2c(nc3ccccc13)CCC2 the results were ASAP1 GAP inh inactive, TDP2 absorb inactive, MBD2 inh inactive, ARFGAP1 inhibitor inactive, UHRF1 MBD2 ctr inactive, LEDGF integ inh 28, IN multimer act inactive, TRFRET interf inactive and IN-LEDGF confirm 24.
Cc1ccc(NC(=O)CSc2nc(=O)n3cc(C)ccc3n2)c(C)c1 was read as ASAP1 GAP inh inactive, TDP2 absorb inactive, MBD2 inh inactive, ARFGAP1 inhibitor inactive, UHRF1 MBD2 ctr inactive and LEDGF integ inh inactive.
Screening CC(=O)CC[C@@H]1CC[C@]2(CCCN(C(=O)c3ccccc3)C2)O1 returned TDP2 absorb inactive, MBD2 inh inactive, UHRF1 MBD2 ctr inactive and LEDGF integ inh inactive.
Screening COc1cc(CNc2ncnc3c2ncn3[C@H]2CN(Cc3cccc(C(F)(F)F)c3)C[C@@H](COC(C)=O)O2)cc(OC)c1OC returned ASAP1 GAP inh inactive, TDP2 absorb inactive, MBD2 inh inactive, ARFGAP1 inhibitor inactive, UHRF1 MBD2 ctr inactive, LEDGF integ inh 38.1, IN multimer act inactive, TRFRET interf inactive and IN-LEDGF confirm inactive.

Assay outcomes: PubChem, The Scripps Research Institute Molecular Screening Center
